According to ChEMBL document CHEMBL3352220, “Design, synthesis, anticancer activity and docking studies of novel 4-morpholino-7,8-dihydro-5H-thiopyrano[4,3-d]pyrimidine derivatives as mTOR inhibitors” (Bioorg Med Chem, 2014):

Columns and labels:
[1] = biological target: T1, Serine/threonine-protein kinase mTOR (Homo sapiens, UniProt P42345); test: Inhibition of mTOR kinase (unknown origin) after 1 hr by TR-FRET assay
[2] = Cytotoxicity against human PC3 cells after 72 hrs by MTT assay; type: functional, cell-based; conditions: PC-3, 72 h
Method in brief: (§1)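 Cells grown in MEM with 10% FBS; ~4 × 10³ cells/well plated and held 24 h at 37 °C, 5% CO2. Compounds added at indicated final concentrations for 72 h. MTT added, 4 h at 37 °C; formazan dissolved in DMSO, absorbance read at 492 nm against 630 nm reference. Tested three times per cell line; inhibition rates or IC50 averaged from two determinations.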

[3] = biological target: Phosphatidylinositol 4,5-bisphosphate 3-kinase catalytic subunit alpha isoform (Homo sapiens) (UniProt P42336); test: Inhibition of PI3K-alpha (unknown origin) using l-alpha-phosphatidylinositol as substrate at 10 uM after 60 mins by luminescence assay
[4] = Cytotoxicity against human H460 cells after 72 hrs by MTT assay; type: functional, cell-based; conditions: NCI-H460, 72 h; method in brief: as §1
[5] = Selectivity ratio of BMCL-200908069-1 IC50 to compound IC50 for human H460 cells; type: functional
[6] = biological target: T1, Serine/threonine-protein kinase mTOR; test: Selectivity ratio of BMCL-200908069-1 IC50 to compound IC50 for mTOR kinase (unknown origin)
PC-3 = test: Selectivity ratio of BMCL-200908069-1 IC50 to compound IC50 for human PC3 cells; type: functional

Chain of Phosphatidylinositol 4,5-bisphosphate 3-kinase catalytic subunit alpha isoform (Homo sapiens) (P42336 whole entry, canonical isoform): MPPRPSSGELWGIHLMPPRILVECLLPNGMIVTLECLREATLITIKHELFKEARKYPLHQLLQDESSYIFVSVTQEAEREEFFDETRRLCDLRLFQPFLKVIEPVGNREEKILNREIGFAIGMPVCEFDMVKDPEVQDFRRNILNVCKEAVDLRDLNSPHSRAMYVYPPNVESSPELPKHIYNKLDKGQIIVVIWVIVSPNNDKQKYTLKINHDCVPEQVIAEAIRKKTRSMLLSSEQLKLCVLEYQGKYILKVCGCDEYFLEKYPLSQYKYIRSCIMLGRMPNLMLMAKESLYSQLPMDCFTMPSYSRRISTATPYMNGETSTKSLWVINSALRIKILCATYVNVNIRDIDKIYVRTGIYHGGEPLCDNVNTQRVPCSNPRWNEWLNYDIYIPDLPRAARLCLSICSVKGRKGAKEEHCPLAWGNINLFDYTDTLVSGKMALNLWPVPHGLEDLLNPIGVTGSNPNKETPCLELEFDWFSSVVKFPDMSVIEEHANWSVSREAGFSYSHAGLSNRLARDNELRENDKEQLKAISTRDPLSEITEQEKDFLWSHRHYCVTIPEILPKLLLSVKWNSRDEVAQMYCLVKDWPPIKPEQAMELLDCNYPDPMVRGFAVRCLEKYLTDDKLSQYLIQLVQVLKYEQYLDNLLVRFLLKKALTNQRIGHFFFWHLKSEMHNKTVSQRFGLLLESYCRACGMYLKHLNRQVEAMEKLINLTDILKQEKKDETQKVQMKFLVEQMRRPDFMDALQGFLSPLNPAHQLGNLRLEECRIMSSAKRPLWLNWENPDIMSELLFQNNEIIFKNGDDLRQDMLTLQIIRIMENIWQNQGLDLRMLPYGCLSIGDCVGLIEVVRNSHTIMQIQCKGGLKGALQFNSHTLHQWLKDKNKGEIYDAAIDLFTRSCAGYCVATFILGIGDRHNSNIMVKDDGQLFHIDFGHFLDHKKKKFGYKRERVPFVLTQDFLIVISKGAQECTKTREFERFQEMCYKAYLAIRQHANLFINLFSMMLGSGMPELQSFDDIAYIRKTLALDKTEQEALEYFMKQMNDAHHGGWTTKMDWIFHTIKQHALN

| SMILES | IC50 [1] | inhibition [3] | Ratio IC50 [6] | IC50 [2] | IC50 [4] | Ratio IC50 [5] | Ratio IC50 (PC-3) |
| --- | --- | --- | --- | --- | --- | --- | --- |
| COc1cc(/C=N/Nc2nc3c(c(N4CCOCC4)n2)CS(=O)(=O)CC3)cc(OC)c1O | 2.2 µM | 6.2% | – | > 20 µM | – | – | – |
| O=S1(=O)CCc2nc(N/N=C/c3cc(Br)c(O)c(Br)c3)nc(N3CCOCC3)c2C1 | 6.93 µM | 24.9% | – | > 20 µM | – | – | – |
| COc1cc(/C=N/Nc2nc(N3CCOCC3)nc(N3CCOCC3)n2)cc(OC)c1O | 1.37 µM | – | – | 16.3 µM | 9.52 µM | – | – |
| COc1cc(/C=N/Nc2nc3c(c(N4CCOCC4)n2)CSCC3)cc(OC)c1O | 0.8 µM | 12% | 1.71 | 11.9 µM | 7.43 µM | 1.28 | 1.37 |

Continued by falling IC50 [1], values first:

| IC50 [1] | inhibition [3] | Ratio IC50 [6] | SMILES | IC50 [2] | IC50 [4] | Ratio IC50 [5] | Ratio IC50 (PC-3) |
| --- | --- | --- | --- | --- | --- | --- | --- |
| 2.67 µM | 21.6% | – | Oc1c(Br)cc(/C=N/Nc2nc3c(c(N4CCOCC4)n2)CSCC3)cc1Br | > 20 µM | – | – | – |
| 1.94 µM | 18.8% | – | Oc1ccc(/C=N/Nc2nc3c(c(N4CCOCC4)n2)CSCC3)cc1Br | 14.4 µM | 10.8 µM | – | – |
